This is an account of results in ChEMBL document CHEMBL4732226, “Discovery of a potent G-protein-coupled receptor 119 agonist for the treatment of type 2 diabetes” (Bioorg Med Chem, 2021).

For orientation: pEC50 means the EC50 on a negative log10 scale, so that one unit is a factor of ten. Broadly, the Emax is the greatest response seen or fitted, relative to the assay's reference. A word on the half-life: it is the time needed for the level to fall by half in the phase considered. By AUC(0-inf) is commonly meant total exposure, with the tail of the curve extrapolated. For orientation: Cmax means the highest concentration seen after dosing. One may read the Tmax as the time from dosing to the highest level. What is called AUC(0-t) is the area under the concentration-time curve up to a stated or last time point.

Data set [1] addresses T1, Glucose-dependent insulinotropic receptor (Homo sapiens, UniProt Q8TDV5).
T1 sequence (Q8TDV5 whole entry): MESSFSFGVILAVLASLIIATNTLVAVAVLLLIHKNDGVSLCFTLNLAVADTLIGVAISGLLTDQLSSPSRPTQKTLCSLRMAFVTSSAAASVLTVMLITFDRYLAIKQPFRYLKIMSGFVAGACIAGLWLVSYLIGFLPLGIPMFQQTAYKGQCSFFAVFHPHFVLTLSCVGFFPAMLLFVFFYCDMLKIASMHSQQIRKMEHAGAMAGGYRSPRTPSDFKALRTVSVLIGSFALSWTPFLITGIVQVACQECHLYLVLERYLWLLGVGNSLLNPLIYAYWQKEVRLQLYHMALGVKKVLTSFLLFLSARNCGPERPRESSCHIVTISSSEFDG
The experiment in a line: Agonist activity at human GPR119 stably transfected in CHO-K1 cells assessed as increase in cAMP stimulation after 1 hr by enzyme immunoassay. The following applies: for pEC50: read-out: EC50; for EC50: cho-k1. It counts as functional, cell-based.

The target of data set [2] is T2, Glucose-dependent insulinotropic receptor (Homo sapiens) (UniProt Q8TDV5).
T2 sequence (whole entry): T1 sequence (Q8TDV5 whole entry)
Nature of the data set: Agonist activity at human GPR119 stably transfected in CHO-K1 cells assessed as increase in cAMP stimulation after 1 hr by enzyme immunoassay relative to AR231453. It counts as functional, cell-based.

The test system of the next data set is Mus musculus. Nature of the data set: Antidiabetic activity in glucose-stimulated […] mouse assessed as reduction in blood glucose level at 50 mg/kg, po pretreated for 30 mins followed by glucose-stimulation and measured up to 120 mins by OGTT method relative to control. It counts as functional. Also on record: scale not given: the % may be the effect or the level left. The following applies: 0.5 h. The essentials:
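C57 mice aged 6–8 weeks were grouped by non-fasting glucose and fasted overnight. Single oral dose of 50 mg/kg; 30 min later basal bleed and oral glucose 3 g/kg. Serum glucose taken at 20, 40, 60 and 120 min. Change in glucose AUC calculated.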

The nature of data set [3]: Half life in Sprague-Dawley rat at 25 mg/kg, po up to 24 hrs. It counts as ADME, organism-based. The following applies: in vivo. The essentials:
(§1)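 Male SD rats fasted overnight, water ad libitum, fed 4 h after dosing. Single oral gavage of 25 mg/kg as a homogeneous suspension in 0.5% Tween 80 in 0.5% Na-CMC. Blood drawn into Na-heparin tubes at 0.25, 0.5, 1, 2, 4, 6, 8 and 24 h; plasma stored at -70°C. Parameters by non-compartmental analysis, with C0 taken as zero and BLQ samples set to zero.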

Data set [4] can be described thus: AUC(0 to infinity) in Sprague-Dawley rat at 25 mg/kg, po up to 24 hrs. It counts as ADME, organism-based. Also on record: route oral, dose 25 mg/kg, time <=24. The following applies: in vivo. The essentials: as §1
Data set [5] is described as follows: Elimination rate constant in Sprague-Dawley rat at 25 mg/kg, po up to 24 hrs. It counts as ADME, organism-based. The following applies: in vivo. The essentials:
as §1

Data set [6] can be described thus: Cmax in Sprague-Dawley rat at 25 mg/kg, po up to 24 hrs. It counts as ADME, organism-based. Also noted: route oral, dose 25 mg/kg, time <=24. The following applies: in vivo. The essentials: as §1
Data set [7] can be described thus: Tmax in Sprague-Dawley rat at 25 mg/kg, po up to 24 hrs. The following applies: in vivo. It counts as ADME, organism-based. The essentials:
as §1

Data set [8] is described as follows: AUC(0 to t) in Sprague-Dawley rat at 25 mg/kg, po up to 24 hrs. It counts as ADME, organism-based. Also noted: route oral, dose 25 mg/kg, time <=24. The following applies: in vivo. Summed up:
as §1

pEC50: −log10 of the molar value.

On to `Cc1c(Oc2ccc(/C=C3\SC(=O)NC3=O)cc2)ncnc1OC1CCN(C(=O)OCC(C)C)CC1`, for which the pEC50 in data set [1] is 7.12. The maximal response (Emax) in data set [2] (filed as agonist) is 70.2%. In the data set with Mus musculus, the Activity was 24%.
For the compound `CC(C)(C)OC(=O)N1CCC(Oc2cc(Oc3ccc(/C=C4\SC(=O)NC4=O)cc3)ncn2)CC1`, in [2] (filed as agonist), the Emax came out at 122%.
Turning to `COC(=O)N1CCC(Oc2ncnc(Oc3cccc(/C=C4\SC(=O)NC4=O)c3)c2C)CC1`, the EC50 entry in data set [1] is “Not Active”.
In the case of `CC(C)(C)OC(=O)N1CCC(Oc2cc(Oc3cccc(/C=C4\SC(=O)NC4=O)c3)ncn2)CC1`, in data set [1], the pEC50 is 6.90. Besides, the Emax in [2] (filed as agonist) is 78.3%.
`Cc1c(Oc2ccc(/C=C3\SC(=O)NC3=O)cc2)ncnc1OC1CCN(C(=O)OC(C)(C)C)CC1` showed a half-life in data set [3] of 4.37 h. In [4], this compound displayed a total exposure AUC(0-inf) of 8310 ng·h/mL. In addition, the k el at 24 h in [5] was 4.44e-05 s⁻¹. The compound also registered a Cmax in [6] of 835 ng/mL. Moreover, in data set [2] (filed as agonist), the Emax worked out at 68.8%. Moreover, the Tmax in [7] was 2.25 h. In [8], the AUC(0-t) at 24 h worked out at 8110 ng·h/mL. In addition, the Activity in the data set with Mus musculus was determined as 34.6%.
Consider `COC(=O)N1CCC(Oc2cc(Oc3ccc(/C=C4\SC(=O)NC4=O)cc3)ncn2)CC1`, for which, in data set [1], the EC50 result is reported as “Not Active”.
Still for that read-out and setting: next, `CCOC(=O)N1CCC(Oc2ncnc(Oc3cccc(/C=C4\SC(=O)NC4=O)c3)c2C)CC1`: “Not Active”.
With `COC(=O)N1CCC(Oc2ncnc(Oc3ccc(/C=C4\SC(=O)NC4=O)cc3)c2C)CC1`, the pEC50 in [1] is 5.85. In [2] (filed as agonist), the Emax was 53.3%.
On the same counts, the results for `CCOC(=O)N1CCC(Oc2cc(Oc3ccc(/C=C4\SC(=O)NC4=O)cc3)ncn2)CC1` are 6.10 and 51.8%.
Taken in the same sequence, the figures for `CCOC(=O)N1CCC(Oc2cc(Oc3cccc(/C=C4\SC(=O)NC4=O)c3)ncn2)CC1` were 6.09 and 43.3%.
As to `CC(C)COC(=O)N1CCC(Oc2cc(Oc3cccc(/C=C4\SC(=O)NC4=O)c3)ncn2)CC1`, the pEC50 in data set [1] is 6.14. In addition, the Emax in data set [2] (filed as agonist) is 62.4%.
As to `Cc1c(Oc2ccc(/C=C3\SC(=O)NC3=O)cc2)ncnc1OC1CCN(C(=O)OCc2ccccc2)CC1`, in data set [1], the negative-log EC50 (pEC50) is 6.09. Further, the Emax in data set [2] (filed as agonist) was 43.3%.
Consider `COC(=O)N1CCC(Oc2cc(Oc3cccc(/C=C4\SC(=O)NC4=O)c3)ncn2)CC1`, for which the pEC50 in [1] is 5.73. In data set [2], the maximal effect (Emax) was 33.7%.
Turning to `Cc1c(Oc2cccc(/C=C3\SC(=O)NC3=O)c2)ncnc1OC1CCN(C(=O)OCc2ccccc2)CC1`, the negative-log EC50 (pEC50) in [1] was 6.98. In [2] (filed as agonist), the maximum response (Emax) stood at 138%.
On to `Cc1c(Oc2cccc(/C=C3\SC(=O)NC3=O)c2)ncnc1OC1CCN(C(=O)OCC(C)C)CC1`, for which the EC50 result in data set [1] is recorded as “Not Active”.
On to `O=C1NC(=O)/C(=C/c2ccc(Oc3cc(OC4CCN(C(=O)OCc5ccccc5)CC4)ncn3)cc2)S1`, for which the negative logarithm of the EC50 (pEC50) in [1] is 6.97. Further, the maximum response (Emax) in data set [2] (filed as agonist) was found to be 88.3%.
On the same counts, the results for `CCOC(=O)N1CCC(Oc2ncnc(Oc3ccc(/C=C4\SC(=O)NC4=O)cc3)c2C)CC1` are 6.80 and 141%.
Taken in the same sequence, the figures for `CC(C)COC(=O)N1CCC(Oc2cc(Oc3ccc(/C=C4\SC(=O)NC4=O)cc3)ncn2)CC1` were 6.13 and 51%.
Taken in the same sequence, the figures for `O=C1NC(=O)/C(=C/c2cccc(Oc3cc(OC4CCN(C(=O)OCc5ccccc5)CC4)ncn3)c2)S1` were 6.81 and 98.3%.
Regarding `CC(C)c1noc(C2CCN(c3ncnc(Nc4ccc(S(C)(=O)=O)cc4F)c3[N+](=O)[O-])CC2)n1`, the pEC50 in data set [1] was 8.22. Also, in data set [2] (filed as agonist), the Emax came to 100%.
